According to ChEMBL document CHEMBL4732088, “Identification and optimization of piperlongumine analogues as potential antioxidant and anti-inflammatory agents via activation of Nrf2” (Eur J Med Chem, 2021):
The source made the active and inactive calls. No cut-off for these calls is given here.

What was measured:
PC-12 [1] = test: Neuroprotective activity against H2O2-induced cell damage in rat PC12 cells assessed as cell viability at 20 uM after 24 hrs by MTT assay (reference value: 46 +/- 4.12 %); assay type: functional; settings: read-out: Activity
PC-12 [2] = test: Cytoprotective activity against 6-OHDA-induced neurotoxicity in rat PC12 cells assessed as reduction in LDH release at 5 to 20 uM preincubated for 24 hrs followed by 6-OHDA treatment by LDH assay; assay type: functional, cell-based; settings: dose 5-20 µM
How it was run: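 PC12 cells pretreated with compound (5, 10, 20 μM) for 24 h, then H₂O₂ or 6-OHDA; membrane damage read as LDH leakage; mean ± SD of three independent experiments.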

PC-12 [3] = test: Protection against 6-OHDA-induced mitochondrial dysfunction in rat PC12 cells assessed as change in mitochondrial membrane potential loss at 20 uM pretreated with compound followed by 6-OHDA addition by JC-1 staining based flow cytometry (reference value: 26.8 %); assay type: functional
How it was run: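 Mitochondrial membrane potential in PC12 cells pretreated with compound (5, 10, 20 μM), then exposed to H₂O₂ (200 μM) or 6-OHDA (150 μM). JC-1 staining, red-to-green fluorescence shift read by flow cytometry. Mean ± SD, n = 3.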

PC-12 [4] = test: Protection against H2O2-induced apoptosis in rat PC12 cells assessed as viable cells at 10 uM incubated for 24 hrs by annexin V FITC/propidium iodide staining based flow cytometry (reference value: 79.3 %); assay type: functional; settings: read-out: Activity
PC-12 [5] = test: Protection against H2O2-induced apoptosis in rat PC12 cells assessed as early apoptotic cells at 10 uM incubated for 24 hrs by annexin V FITC/propidium iodide staining based flow cytometry (reference value: 3.9 %); assay type: functional
PC-12 [6] = test: Neuroprotective activity against H2O2-induced apoptosis in rat PC12 cells assessed as reduction in apoptotic nuclei at 5 to 20 uM pretreated with compound followed by H2O2 addition by Hoechst 33342 staining based fluorescence microscopy analysis; assay type: functional, cell-based; settings: dose 5-20 µM
How it was run: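 PC12 cells pretreated with compound before H₂O₂ or 6-OHDA; nuclei stained with Hoechst 33342, imaged on a high-content system with phase-contrast views; apoptotic nuclei scored as bright condensed aggregates; n = 3.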

[7] = molecular target: T1, Nuclear factor erythroid 2-related factor 2 (Rattus norvegicus) (UniProt O54968); test: Activation of Nrf2 in rat PC12 cells assessed as increase in Nrf2 protein level at 20 uM after 3 hrs by Western blot analysis; assay type: cell-based; settings: PC-12, filed as activator
T1 sequence (whole entry): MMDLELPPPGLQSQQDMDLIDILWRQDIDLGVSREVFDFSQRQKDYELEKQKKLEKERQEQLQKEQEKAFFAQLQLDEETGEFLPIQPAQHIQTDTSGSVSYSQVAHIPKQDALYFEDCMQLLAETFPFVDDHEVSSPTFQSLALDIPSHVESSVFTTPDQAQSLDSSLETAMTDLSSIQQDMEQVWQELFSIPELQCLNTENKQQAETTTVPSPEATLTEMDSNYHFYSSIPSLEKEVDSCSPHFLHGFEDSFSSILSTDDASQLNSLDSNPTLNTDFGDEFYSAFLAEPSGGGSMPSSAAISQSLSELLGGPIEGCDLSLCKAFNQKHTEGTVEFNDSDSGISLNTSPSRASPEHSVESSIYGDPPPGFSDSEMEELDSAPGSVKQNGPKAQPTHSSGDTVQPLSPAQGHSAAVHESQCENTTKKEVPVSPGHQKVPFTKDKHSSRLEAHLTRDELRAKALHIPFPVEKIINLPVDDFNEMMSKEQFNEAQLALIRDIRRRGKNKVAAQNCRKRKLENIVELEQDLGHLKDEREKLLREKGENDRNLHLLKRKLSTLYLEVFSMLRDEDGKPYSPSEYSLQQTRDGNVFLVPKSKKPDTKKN

[8] = molecular target: T1, Nuclear factor erythroid 2-related factor 2 (Rattus norvegicus); test: Activation of Nrf2 in rat PC12 cells assessed as increase in GCLM protein level after 24 hrs by Western blot analysis; assay type: cell-based; settings: PC-12, filed as activator, dose 5-20 µM
How it was run: (§1)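 PC12 cells treated with compound for 24 h at rising concentrations; NQO1, HO-1, TrxR1, GCLM, GCLC protein detected by Western blot.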

[9] = molecular target: T1, Nuclear factor erythroid 2-related factor 2 (Rattus norvegicus); test: Activation of Nrf2 in rat PC12 cells assessed as increase in GCLC protein level after 24 hrs by Western blot analysis; assay type: cell-based; settings: PC-12, filed as activator, dose 5-20 µM; how it was run: as §1
PC-12 [10] = test: Neuroprotective activity against H2O2-induced cell death in rat PC12 cells assessed as cell viability at 20 uM preincubated for 30 mins in presence of ZNPP followed by H2O2 stimulation and measured after 24 hrs by MTT assay; assay type: functional, cell-based; settings: time 24.5 hrs
How it was run: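 PC12 cells incubated 30 min with compound (20 μM) plus brusatol (10 nM) or ZnPP (10 nM), then insult for 24 h (H₂O₂ stated as 150 μM); viability by MTT.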

[11] = molecular target: T2, Nuclear factor erythroid 2-related factor 2 (Mus musculus) (UniProt Q60795); test: Activation of Nrf2 in mouse BV2 cells assessed as upregulation of Nrf2 protein expression after 24 hrs by Western blot analysis; assay type: cell-based; settings: BV-2, filed as activator, dose 5-20 µM
T2 sequence (whole entry): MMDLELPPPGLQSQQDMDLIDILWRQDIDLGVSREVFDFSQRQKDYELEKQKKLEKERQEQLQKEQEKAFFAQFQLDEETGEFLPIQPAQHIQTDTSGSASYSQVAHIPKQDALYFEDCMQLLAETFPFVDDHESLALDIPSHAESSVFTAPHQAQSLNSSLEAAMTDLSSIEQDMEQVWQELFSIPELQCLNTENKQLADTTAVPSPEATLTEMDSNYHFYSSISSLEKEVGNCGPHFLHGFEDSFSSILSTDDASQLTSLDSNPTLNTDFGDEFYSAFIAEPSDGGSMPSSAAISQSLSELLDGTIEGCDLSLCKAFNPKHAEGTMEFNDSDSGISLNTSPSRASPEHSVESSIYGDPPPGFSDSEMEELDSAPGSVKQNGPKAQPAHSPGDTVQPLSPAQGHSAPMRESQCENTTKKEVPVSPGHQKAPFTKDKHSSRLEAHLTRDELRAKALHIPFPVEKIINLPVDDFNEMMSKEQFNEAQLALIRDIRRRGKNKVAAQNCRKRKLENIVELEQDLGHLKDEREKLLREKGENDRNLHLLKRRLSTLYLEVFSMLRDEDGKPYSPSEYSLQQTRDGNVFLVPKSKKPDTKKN
How it was run: (§2)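 BV2 microglia exposed to compound for 24 h over a concentration series; Nrf2, NQO1, HO-1, TrxR1, GCLM and GCLC protein levels read by Western blot.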

[12] = molecular target: T2, Nuclear factor erythroid 2-related factor 2 (Mus musculus); test: Activation of Nrf2 in mouse BV2 cells assessed as upregulation of TrxR1 protein expression after 24 hrs by Western blot analysis; assay type: cell-based; settings: BV-2, filed as activator, dose 5-20 µM; how it was run: as §2

CCN(C)C(=O)N1CCN(C(=O)/C=C/c2ccc(F)cc2)C1=O
viability at 20 µM (PC-12 [1]): 75%
Activity (PC-12 [2]): Active
Activity (PC-12 [3]): 10.7%
viability at 10 µM (PC-12 [4]): 92.4%
Activity (PC-12 [5]): 2.1%
Activity (PC-12 [6]): Active
Activity [7]: Active
Activity [8]: Dose-dependent effect
Activity [9]: Dose-dependent effect
Activity (PC-12 [10]): inactive
Activity [11]: Dose-dependent effect
Activity [12]: Dose-dependent effect
